Reference: ChEMBL document CHEMBL1136016, “Synthesis, biological activity, and molecular modeling investigation of new pyrazolo[4,3-e]-1,2,4-triazolo[1,5-c]pyrimidine derivatives as human A(3) adenosine receptor antagonists” (J Med Chem, 2002)
Blank lines part the entries; values can stand above or below the compound they belong to.

Legend:
Adenosine receptor A1 [1] = biological target: T1, Adenosine receptor A1 (Homo sapiens, UniProt P30542); assay: Displacement of [3H]DPCPX from human Adenosine A1 receptor expressed in CHO cells; range 525-691; type: cell-based
T1 sequence (P30542 whole entry): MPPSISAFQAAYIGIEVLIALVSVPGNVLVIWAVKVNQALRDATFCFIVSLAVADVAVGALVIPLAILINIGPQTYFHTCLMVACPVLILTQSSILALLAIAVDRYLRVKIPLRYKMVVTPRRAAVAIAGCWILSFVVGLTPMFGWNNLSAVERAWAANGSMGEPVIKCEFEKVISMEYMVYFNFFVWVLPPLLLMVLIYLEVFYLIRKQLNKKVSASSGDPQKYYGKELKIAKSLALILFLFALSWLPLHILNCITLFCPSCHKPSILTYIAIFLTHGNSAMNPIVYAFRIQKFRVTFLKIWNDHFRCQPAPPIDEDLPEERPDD

Adenosine receptor A2b [2] = biological target: T2, Adenosine receptor A2b (Homo sapiens, UniProt P29275); assay: Displacement of [3H]DPCPX from human Adenosine A2B receptor expressed in HEK293 cells; range 89-116; type: cell-based
T2 sequence (P29275 whole entry): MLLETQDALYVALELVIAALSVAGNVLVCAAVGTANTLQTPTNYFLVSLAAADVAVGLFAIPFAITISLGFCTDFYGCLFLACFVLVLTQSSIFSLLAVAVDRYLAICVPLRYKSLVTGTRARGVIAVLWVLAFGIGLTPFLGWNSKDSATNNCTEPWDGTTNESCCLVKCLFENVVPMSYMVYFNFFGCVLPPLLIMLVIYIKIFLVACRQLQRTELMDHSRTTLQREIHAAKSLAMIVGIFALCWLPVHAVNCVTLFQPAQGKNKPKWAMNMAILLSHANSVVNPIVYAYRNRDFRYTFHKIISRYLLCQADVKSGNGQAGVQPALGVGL
Method in brief: (§1)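 Membranes from HEK-293 cells with human recombinant A2B receptor. Incubation 60 min at 25 °C in 50 mM Tris HCl, 10 mM MgCl2, 1 mM EDTA, 0.1 mM benzamidine, pH 7.4, with 2 IU/mL adenosine deaminase and 40 nM [3H]DPCPX. At least six to eight test concentrations. Nonspecific binding defined with NECA. n = 3-6.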

Adenosine receptor A2a [3] = biological target: T3, Adenosine receptor A2a (Homo sapiens, UniProt P29274); assay: Displacement of [3H]SCH-58261 from human Adenosine A2A receptor expressed in HEK293 cells; range 312-515; type: cell-based
T3 sequence (P29274 whole entry): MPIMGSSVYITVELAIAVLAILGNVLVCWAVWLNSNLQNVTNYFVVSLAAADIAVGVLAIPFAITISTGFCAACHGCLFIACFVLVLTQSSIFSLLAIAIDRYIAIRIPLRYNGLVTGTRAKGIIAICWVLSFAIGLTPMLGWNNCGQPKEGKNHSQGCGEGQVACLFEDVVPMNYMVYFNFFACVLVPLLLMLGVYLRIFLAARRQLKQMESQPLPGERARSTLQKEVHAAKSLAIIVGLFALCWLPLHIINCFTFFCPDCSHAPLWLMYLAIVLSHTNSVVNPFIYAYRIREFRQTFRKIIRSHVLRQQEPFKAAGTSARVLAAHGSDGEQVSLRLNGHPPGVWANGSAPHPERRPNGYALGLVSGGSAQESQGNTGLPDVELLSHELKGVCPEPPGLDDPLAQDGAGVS

[4] = biological target: Adenosine receptors; A2b & A3 (Homo sapiens) (UniProt P29275+P0DMS8); assay: Selectivity ratio (h2B/hA3); type: protein assay
[5] = biological target: Adenosine receptors; A1 & A3 (Homo sapiens) (UniProt P30542+P0DMS8); assay: Selectivity ratio (hA1/hA3); type: protein assay
Adenosine receptor A3 [6] = biological target: T4, Adenosine receptor A3 (Homo sapiens, UniProt P0DMS8); assay: biochemical
T4 sequence (P0DMS8 whole entry): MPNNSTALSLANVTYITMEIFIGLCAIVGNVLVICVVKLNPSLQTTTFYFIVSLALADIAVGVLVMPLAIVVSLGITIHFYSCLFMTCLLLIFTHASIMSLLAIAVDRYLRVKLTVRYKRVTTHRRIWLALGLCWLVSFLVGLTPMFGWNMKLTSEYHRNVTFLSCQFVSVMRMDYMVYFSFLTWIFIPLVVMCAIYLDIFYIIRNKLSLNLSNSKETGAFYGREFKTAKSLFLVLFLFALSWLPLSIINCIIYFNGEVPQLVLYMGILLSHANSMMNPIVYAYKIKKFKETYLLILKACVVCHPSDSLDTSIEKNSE

Adenosine receptor A2b [7] = biological target: T2, Adenosine receptor A2b; assay: Displacement of [3H]DPCPX from human Adenosine A2B receptor expressed in HEK293 cells; range 118-146; type: cell-based
Method in brief: (§2)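 Competition binding on membranes of HEK-293 cells carrying recombinant human A2B receptor. Incubation 60 min at 25 °C in 50 mM Tris HCl pH 7.4 with 10 mM MgCl2, 1 mM EDTA, 0.1 mM benzamidine and 2 IU/mL adenosine deaminase. Radioligand 40 nM [3H]DPCPX, at least six to eight test concentrations. NECA defined nonspecific binding. Bound ligand separated on glass-fibre filters and counted; n = 3-6.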

Adenosine receptor A1 [8] = biological target: T1, Adenosine receptor A1; assay: Displacement of [3H]DPCPX from human Adenosine A1 receptor expressed in CHO cells; range 248-276; type: cell-based
Adenosine receptor A2a [9] = biological target: T3, Adenosine receptor A2a; assay: Displacement of [3H]SCH-58261 from human Adenosine A2A receptor expressed in HEK293 cells; range 23-40; type: cell-based
Adenosine receptor A3 [10] = biological target: T4, Adenosine receptor A3; assay: Displacement of [3H]MRE3008-F20 from human Adenosine A3 receptor expressed in HEK cells; range 0.11-0.18; type: cell-based, HEK293
Adenosine receptor A2b [11] = biological target: T2, Adenosine receptor A2b; assay: Displacement of [3H]-DPCPX from human Adenosine A2B receptor expressed in HEK293 cells; range 118-173; type: cell-based
Method in brief: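 HEK-293 membranes expressing the human receptor were incubated 60 min at 25 °C. Six to eight test concentrations were used. Nonspecific binding was set with NECA. n = 3-6.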

Adenosine receptor A2a [12] = biological target: T3, Adenosine receptor A2a; assay: Displacement of [3H]SCH-58261 from human Adenosine A2A receptor expressed in HEK293 cells; range 255-366; type: cell-based
Adenosine receptor A3 [13] = biological target: T4, Adenosine receptor A3; assay: Displacement of [3H]MRE3008-F20 from human Adenosine A3 receptor expressed in HEK cells; range 0.65-1.58; type: cell-based, HEK293
Adenosine receptor A1 [14] = biological target: T1, Adenosine receptor A1; assay: Displacement of [3H]DPCPX from human Adenosine A1 receptor expressed in CHO cells; range 314-536; type: cell-based
Adenosine receptor A2b [15] = biological target: T2, Adenosine receptor A2b; assay: Displacement of [3H]DPCPX from human Adenosine A2B receptor expressed in HEK293 cells; range 57-105; type: cell-based; method in brief: as §1
Adenosine receptor A2a [16] = biological target: T3, Adenosine receptor A2a; assay: Displacement of [3H]SCH-58261 from human Adenosine A2A receptor expressed in HEK293 cells; range 332-426; type: cell-based
Adenosine receptor A3 [17] = biological target: T4, Adenosine receptor A3; assay: biochemical; remark: listed apart in the source
Adenosine receptor A2b [18] = biological target: T2, Adenosine receptor A2b; assay: Displacement of [3H]DPCPX from human Adenosine A2B receptor expressed in HEK293 cells; range 67-141; type: cell-based; method in brief: as §2
Adenosine receptor A1 [19] = biological target: T1, Adenosine receptor A1; assay: Displacement of [3H]DPCPX from human Adenosine A1 receptor expressed in CHO cells; range […]; type: cell-based
Method in brief: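 Competition binding on membranes of CHO cells stably expressing human A1 receptor, resuspended in 50 mM Tris HCl pH 7.4. Incubation 120 min at 25 °C with 1 nM [3H]DPCPX, 50 µg protein per assay and at least six to eight test concentrations. CHA defined nonspecific binding. Bound ligand separated on glass-fibre filters and counted; n = 3-6.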

Adenosine receptor A3 [20] = biological target: T4, Adenosine receptor A3; assay: Displacement of [3H]MRE3008-F20 from human Adenosine A3 receptor expressed in HEK cells; range 0.23-0.40; type: cell-based, HEK293
Adenosine receptor A2a [21] = biological target: T3, Adenosine receptor A2a; assay: Displacement of [3H]SCH-58,261 from human Adenosine A2A receptor expressed in HEK293 cells; range 122-187; type: cell-based

Structure (SMILES): CCn1cc2c(nc(NC(=O)Nc3ccc(C)cc3)n3nc(-c4ccco4)nc23)n1
- Ki (Adenosine receptor A2b [7]): 132 nM
- Ki (Adenosine receptor A1 [8]): 262 nM
- Ki (Adenosine receptor A2a [9]): 30 nM
- Ki (Adenosine receptor A3 [10]): 0.14 nM
- Ratio [4]: 943
- Ratio [5]: 1870

Structure (SMILES): CCCCn1cc2c(nc(NC(=O)Nc3ccc4c(c3)OCO4)n3nc(-c4ccco4)nc23)n1
- Ki (Adenosine receptor A1 [14]): 410 nM
- Ki (Adenosine receptor A2b [15]): 78 nM
- Ki (Adenosine receptor A2a [16]): 376 nM
- Ratio [4]: 156
- Ratio [5]: 820
- Ki (Adenosine receptor A3 [17]): 0.5 nM

Structure (SMILES): CCn1cc2c(nc(NC(=O)Nc3ccccc3Cl)n3nc(-c4ccco4)nc23)n1
- Ki (Adenosine receptor A2b [18]): 97 nM
- Ki (Adenosine receptor A1 [19]): 348 nM
- Ki (Adenosine receptor A3 [20]): 0.3 nM
- Ki (Adenosine receptor A2a [21]): 150 nM
- Ratio [4]: 323
- Ratio [5]: 1160

Further lines, results first:

- Ki (Adenosine receptor A1 [1]): 602 nM
- Ki (Adenosine receptor A2b [2]): 101 nM
- Ki (Adenosine receptor A2a [3]): 400 nM
- Ratio [4]: 91
- Ratio [5]: 542
- Ki (Adenosine receptor A3 [6]): 1.11 nM
Structure (SMILES): CCCCn1cc2c(nc(NC(=O)Cc3ccccc3)n3nc(-c4ccco4)nc23)n1

- Ki (Adenosine receptor A2b [11]): 143 nM
- Ki (Adenosine receptor A2a [12]): 306 nM
- Ki (Adenosine receptor A3 [13]): 1.01 nM
- Ratio [4]: 142
- Ratio [5]: 348
Structure (SMILES): CCCn1cc2c(nc(NC(=O)Cc3ccccc3)n3nc(-c4ccco4)nc23)n1
